Assays:
[1] = target: Vascular endothelial growth factor receptor 2 (Homo sapiens, UniProt P35968); experiment: Inhibition of VEGFR2 (unknown origin) incubated for 10 mins followed by kinase substrate addition and measured after 30 mins by caliper mobility shift assay
HT-29 = experiment: Antiproliferative activity against human HT-29 cells assessed as cell growth inhibition after 72 hrs by MTT assay; type: functional, cell-based; conditions: HT-29, 72 h
Outline: (§1)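 Log-phase cells were seeded at 5 × 10³ per well and attached 24 h. HT-29 and GES-1 were grown in DMEM-based medium, A549/HepG2/HGC-27 in RPMI-1640, HUVEC in ECM with ECGS; all media had 10% FBS. Cells were exposed to graded compound concentrations for 72 h at 37 °C. MTT (5 mg/mL stock) was added for 4 h, formazan dissolved in DMSO, and A490 read. IC50 was obtained by nonlinear sigmoidal regression; mean ± S.E. of three experiments.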

A549 = experiment: Antiproliferative activity against human A549 cells assessed as cell growth inhibition after 72 hrs by MTT assay; type: functional, cell-based; conditions: A549, 72 h; outline: as §1
HepG2 = experiment: Antiproliferative activity against human HepG2 cells assessed as cell growth inhibition after 72 hrs by MTT assay; type: functional, cell-based; conditions: HepG2, 72 h; outline: as §1
HGC-27 [2] = experiment: Antiproliferative activity against human HGC-27 cells assessed as cell growth inhibition after 72 hrs by MTT assay; type: functional, cell-based; conditions: HGC-27, 72 h; outline: as §1
HUVEC [3] = experiment: Cytotoxicity against human HUVEC cells assessed as inhibition of cell growth incubated for 72 hrs by MTT assay; type: cell-based; outline: as §1
GES1 = experiment: Cytotoxicity against human GES-1 cells assessed as inhibition of cell growth incubated for 72 hrs by MTT assay; type: cell-based; conditions: GES1, 72 h; outline: as §1
HGC-27 [4] = experiment: Induction of apoptosis in human HGC-27 cells assessed as total apoptotic cells level at 5 uM incubated for 24 hrs by propidium iode and annexin V-FITC staining based flow cytometry; type: functional
HGC-27 [5] = experiment: Induction of apoptosis in human HGC-27 cells assessed as viable cells level at 5 uM incubated for 24 hrs by propidium iode and annexin V-FITC staining based flow cytometry (reference value: 96.0%); type: functional
HGC-27 [6] = experiment: Induction of apoptosis in human HGC-27 cells assessed as early apoptotic cells level at 5 uM incubated for 24 hrs by propidium iode and annexin V-FITC staining based flow cytometry (reference value: 1.48%); type: functional
HGC-27 [7] = experiment: Induction of apoptosis in human HGC-27 cells assessed as late apoptotic cells level at 5 uM incubated for 24 hrs by propidium iode and annexin V-FITC staining based flow cytometry (reference value: 0.86%); type: functional
HGC-27 [8] = experiment: Induction of apoptosis in human HGC-27 cells assessed as necrotic cells level at 5 uM incubated for 24 hrs by propidium iode and annexin V-FITC staining based flow cytometry (reference value: 1.64%); type: functional
HUVEC [9] = experiment: Antiangiogenic activity against HUVEC cells assessed as reduction in VEGF-induced tube formation tube formation incubated for 12 hrs by matrigel-based assay; type: functional, cell-based; conditions: Homo sapiens
Outline: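 HUVECs at 4 × 10⁵ cells/mL seeded on Matrigel that had been polymerized 1 h at 37 °C. Cells were stimulated with 20 ng/mL VEGF and treated with compound (1, 2.5, 5 and 10 μM) or 0.1% DMSO vehicle for 12 h at 37 °C. Tubes were imaged by inverted microscopy. Tube length, surface area and branch points were quantified as pixel area.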

Chain of Vascular endothelial growth factor receptor 2 (P35968 whole entry): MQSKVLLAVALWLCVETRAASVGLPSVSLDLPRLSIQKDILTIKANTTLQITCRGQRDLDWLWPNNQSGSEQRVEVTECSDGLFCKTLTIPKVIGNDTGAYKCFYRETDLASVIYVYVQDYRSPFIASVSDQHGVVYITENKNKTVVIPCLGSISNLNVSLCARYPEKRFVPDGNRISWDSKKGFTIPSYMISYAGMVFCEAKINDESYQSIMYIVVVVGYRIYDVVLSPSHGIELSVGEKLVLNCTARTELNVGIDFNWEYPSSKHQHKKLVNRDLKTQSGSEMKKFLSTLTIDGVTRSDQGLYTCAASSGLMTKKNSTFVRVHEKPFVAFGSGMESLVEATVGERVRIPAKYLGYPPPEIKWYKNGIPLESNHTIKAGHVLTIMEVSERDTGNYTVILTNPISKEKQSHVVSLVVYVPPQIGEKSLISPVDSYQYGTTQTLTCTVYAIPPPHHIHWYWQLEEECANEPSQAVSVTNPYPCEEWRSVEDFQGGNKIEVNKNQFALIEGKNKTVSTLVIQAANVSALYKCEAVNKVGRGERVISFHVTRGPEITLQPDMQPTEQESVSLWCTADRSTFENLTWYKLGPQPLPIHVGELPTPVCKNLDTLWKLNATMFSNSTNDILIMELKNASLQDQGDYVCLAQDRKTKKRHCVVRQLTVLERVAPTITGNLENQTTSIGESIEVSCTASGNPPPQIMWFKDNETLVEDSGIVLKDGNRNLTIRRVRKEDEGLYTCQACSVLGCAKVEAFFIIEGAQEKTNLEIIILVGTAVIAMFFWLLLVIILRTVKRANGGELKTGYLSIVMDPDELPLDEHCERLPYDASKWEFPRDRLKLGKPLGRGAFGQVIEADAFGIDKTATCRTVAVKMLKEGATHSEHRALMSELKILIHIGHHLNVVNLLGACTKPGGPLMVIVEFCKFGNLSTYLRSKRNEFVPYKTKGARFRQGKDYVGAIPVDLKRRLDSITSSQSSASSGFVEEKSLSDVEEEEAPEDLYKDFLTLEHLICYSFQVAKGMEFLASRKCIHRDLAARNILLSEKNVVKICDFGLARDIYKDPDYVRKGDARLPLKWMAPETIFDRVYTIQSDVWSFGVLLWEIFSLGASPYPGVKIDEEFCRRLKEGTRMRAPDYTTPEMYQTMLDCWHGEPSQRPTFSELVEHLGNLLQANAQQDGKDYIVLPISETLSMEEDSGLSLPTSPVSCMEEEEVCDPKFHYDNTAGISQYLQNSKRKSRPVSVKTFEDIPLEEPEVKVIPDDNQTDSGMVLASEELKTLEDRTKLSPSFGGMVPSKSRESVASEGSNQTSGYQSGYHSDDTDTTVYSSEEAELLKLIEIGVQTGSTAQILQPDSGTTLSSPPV

IC50 [1] [µM] | IC50 (HT-29) [µM] | IC50 (A549) [µM] | IC50 (HepG2) [µM] | Structure (SMILES) | IC50 (HGC-27 [2]) [µM] | IC50 (HUVEC [3]) [µM] | IC50 (GES1) [µM] | Activity (HGC-27 [4]) [%] | Activity (HGC-27 [5]) [%] | Activity (HGC-27 [6]) [%] | Activity (HGC-27 [7]) [%] | Activity (HGC-27 [8]) [%] | inhibition (HUVEC [9])
0.22 | 9.17 | 12.1 | 10.4 | Cn1cc(Nc2n[nH]c3cc(-c4cnn(CC(=O)Nc5ccc(Cl)c(C(F)(F)F)c5)c4)ccc23)cn1 | 12.5 | 4.03 | 13.3 | – | – | – | – | – | –
0.027 | 7.03 | 1.65 | 20.4 | Cc1ccc(NC(=O)Cn2cc(-c3ccc4c(NC(=O)C5CC5)n[nH]c4c3)c(C)n2)cc1C(F)(F)F | 0.65 | 4.92 | 3.09 | – | – | – | – | – | –
0.143 | 3.69 | 7.17 | 6.54 | CS(=O)(=O)Cc1cccc(Nc2n[nH]c3cc(-c4cnn(CC(=O)Nc5ccc(Cl)c(C(F)(F)F)c5)c4)ccc23)c1 | 1.26 | 7.22 | 17.7 | – | – | – | – | – | –
0.06 | 11 | 9.88 | 22.3 | Cc1ccc(NC(=O)Cn2cc(-c3ccc4c(NCC5CC5)n[nH]c4c3)cn2)cc1C(F)(F)F | 1.22 | 17.9 | 12 | – | – | – | – | – | –
0.0014 | 1.01 | 2.16 | 2.51 | Cc1ccc(NC(=O)Cn2cc(-c3ccc4c(NC(=O)C5CC5)n[nH]c4c3)cn2)cc1C(F)(F)F | 0.63 | 0.95 | 4.24 | – | – | – | – | – | –
0.0023 | 7.78 | 5.34 | 9.08 | Cc1ccc(NC(=O)Cn2cc(-c3ccc4c(NC(=O)c5cccnc5)n[nH]c4c3)cn2)cc1C(F)(F)F | 1.17 | 1.75 | 8.46 | – | – | – | – | – | –
0.014 | 1.37 | 8.55 | 6.03 | O=C(Cn1cc(-c2ccc3c(NC(=O)C4CC4)n[nH]c3c2)cn1)Nc1ccc(Cl)c(C(F)(F)F)c1 | 1.05 | 1.07 | 29.8 | – | – | – | – | – | –
– | > 50 | > 50 | > 50 | Cc1ccc(NC(=O)Cn2cc(-c3ccc4c(NC(=O)C5CC5)n[nH]c4c3)nn2)cc1C(F)(F)F | > 50 | < 1 | > 100 | – | – | – | – | – | –
– | 5.57 | 5.13 | 6.18 | CNC(=O)c1cc(Oc2ccc(NC(=O)Nc3ccc(Cl)c(C(F)(F)F)c3)cc2)ccn1 [SORAFENIB] | 5.22 | 8.33 | 9.59 | 25.41 | 50.6 | 6.91 | 18.5 | 24 | Dose-Dependent Effect
0.249 | 6.11 | 4.72 | 4.32 | Cn1cc2ccc(Nc3n[nH]c4cc(-c5cnn(CC(=O)Nc6ccc(Cl)c(C(F)(F)F)c6)c5)ccc34)cc2n1 | 5.03 | 6.4 | 10 | – | – | – | – | – | –
0.011 | 1.79 | 5.28 | 15.3 | Cc1ccc(NC(=O)Cn2cc(-c3ccc4c(NC(=O)C5CCN(C)CC5)n[nH]c4c3)cn2)cc1C(F)(F)F | 0.16 | 53.9 | 5.31 | – | – | – | – | – | –
0.012 | 8.09 | 0.96 | 38.1 | Cc1ccc(NC(=O)Cc2ccc(-c3ccc4c(NC(=O)C5CC5)n[nH]c4c3)s2)cc1C(F)(F)F | 3.09 | 5.62 | 13.9 | – | – | – | – | – | –
– | 44.7 | 45.1 | > 50 | Cc1ccc(NC(=O)Cc2ccc(-c3ccc4c(NC(=O)C5CC5)n[nH]c4c3)cc2)cc1C(F)(F)F | 33.7 | > 100 | > 100 | – | – | – | – | – | –
0.028 | 0.48 | 2.48 | 13.7 | Cc1ccc(NC(=O)Cn2cc(-c3ccc4c(NC(=O)C(C)C)n[nH]c4c3)cn2)cc1C(F)(F)F | 0.39 | 2.43 | > 100 | – | – | – | – | – | –
0.0074 | 3.97 | 19.5 | 11.5 | Nc1n[nH]c2cc(-c3cnn(CC(=O)Nc4cccc(C(F)(F)F)c4)c3)ccc12 | 10.2 | 7.25 | 22.3 | – | – | – | – | – | –
0.892 | 5.21 | 7.96 | 5.63 | O=C(Cn1cc(-c2ccc3c(Nc4cccnc4)n[nH]c3c2)cn1)Nc1ccc(Cl)c(C(F)(F)F)c1 | 3.65 | 8.04 | 12.8 | – | – | – | – | – | –
0.012 | 5.06 | 8.82 | 5.61 | O=C(Cn1cc(-c2ccc3c(NC(=O)C4CC4)n[nH]c3c2)cn1)Nc1cc(C(F)(F)F)ccc1F | 3.73 | 5.26 | 25 | – | – | – | – | – | –
0.407 | 3.27 | 1.37 | 3.83 | CNS(=O)(=O)c1cc(Nc2n[nH]c3cc(-c4cnn(CC(=O)Nc5ccc(Cl)c(C(F)(F)F)c5)c4)ccc23)ccc1C | 0.39 | 1.45 | 3.37 | – | – | – | – | – | –
0.012 | 3.57 | 12.5 | 7.71 | Nc1n[nH]c2cc(-c3cnn(CC(=O)Nc4ccc(Cl)c(C(F)(F)F)c4)c3)ccc12 | 7.68 | 6.84 | 12 | – | – | – | – | – | –
0.022 | 7.83 | 20.5 | 13.3 | Nc1n[nH]c2cc(-c3cnn(CC(=O)Nc4cc(C(F)(F)F)ccc4F)c3)ccc12 | 15.5 | 23.9 | 7.64 | – | – | – | – | – | –
– | > 50 | 20.9 | 25.5 | Cc1ccc(NC(=O)Cc2cccc(-c3ccc4c(NC(=O)C5CC5)n[nH]c4c3)c2)cc1C(F)(F)F | 15.6 | > 50 | 48.5 | – | – | – | – | – | –
0.307 | 14.7 | 1.81 | 27.4 | Cc1ccc(NC(=O)Cn2nc(C)c(-c3ccc4c(NC(=O)C5CC5)n[nH]c4c3)c2C)cc1C(F)(F)F | 2.79 | 6.62 | 11.9 | – | – | – | – | – | –
0.038 | 8.32 | 8.48 | 15.1 | CCNc1n[nH]c2cc(-c3cnn(CC(=O)Nc4ccc(C)c(C(F)(F)F)c4)c3)ccc12 | 1.19 | > 50 | 1.9 | – | – | – | – | – | –
0.015 | 0.19 | 1.58 | 8.34 | Cc1ccc(NC(=O)Cn2cc(-c3ccc4c(NC(=O)C5CCCC5)n[nH]c4c3)cn2)cc1C(F)(F)F | 0.5 | 1.49 | 0.75 | – | – | – | – | – | –
0.00073 | 4.92 | 3.86 | 2.61 | Cc1ccc(NC(=O)Cn2cc(-c3ccc4c(NC(=O)c5cnn(C)c5)n[nH]c4c3)cn2)cc1C(F)(F)F | 0.021 | 4.41 | 1.67 | – | – | – | – | – | –
0.0027 | 1.54 | 7.09 | 4.18 | Cc1ccc(NC(=O)Cn2cc(-c3ccc4c(N)n[nH]c4c3)cn2)cc1C(F)(F)F | 4.98 | 5.24 | 6.96 | – | – | – | – | – | –
